Laboratory results: publication PMC2745822 (The Journal of pharmacology and experimental therapeutics, 2008)
Several values for one entry are separate records, joined by “and”; a condition that tells them apart may be missing. Identical values can stand only once. Like-named read-outs stand apart in the source and are kept apart here.

How the values were obtained:
[1] = ref Bodick et al., 1997; Shekhar et al., 2001, 2008; cited from earlier work
[2] = test system: amphetamine-induced hyperlocomotion in rats; conditions: ref Stanhope et al., 2001; cited from earlier work
rM4 receptor [3] = target: T1, rM4 receptor (Rattus norvegicus, UniProt P08485); test: [3H]NMS equilibrium radioligand binding, membranes from rM4-expressing CHO cells; conditions: 0.1 nM [3H]NMS; concentrations up to 30 µM
T1 sequence (P08485 1-478): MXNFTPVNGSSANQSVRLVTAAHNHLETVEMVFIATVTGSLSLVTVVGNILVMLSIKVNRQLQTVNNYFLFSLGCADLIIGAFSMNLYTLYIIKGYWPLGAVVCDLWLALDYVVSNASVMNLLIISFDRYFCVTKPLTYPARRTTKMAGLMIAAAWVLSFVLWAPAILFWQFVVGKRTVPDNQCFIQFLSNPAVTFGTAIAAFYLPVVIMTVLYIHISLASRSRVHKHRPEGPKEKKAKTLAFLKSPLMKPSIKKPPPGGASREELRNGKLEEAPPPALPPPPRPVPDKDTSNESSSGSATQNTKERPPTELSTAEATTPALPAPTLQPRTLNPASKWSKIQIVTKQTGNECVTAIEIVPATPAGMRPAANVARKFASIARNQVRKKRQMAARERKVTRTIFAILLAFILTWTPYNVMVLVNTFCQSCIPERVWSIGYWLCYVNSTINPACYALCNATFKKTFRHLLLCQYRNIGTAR

[4] = test system: motor performance in rats; test: Rotorod test; format: in vivo, rat; conditions: 30, 56.6, or 100 mg/kg i.p., 30-min pretreatment
Outline: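 Rats got one 120-s training trial, then two 85-s trials about 10 min apart, on a 7.5-cm rod turning at a constant 20 rpm. They were pretreated i.p. for 30 min with vehicle or test compound (30, 56.6 or 100 mg/kg, salt form, 1.0 ml/kg in 10% Tween 80/water, pH ~7.0). Time on the rod was recorded, capped at 85 s. Analysis was one-way ANOVA with Dunnett's test versus vehicle.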

rat M4 mAChR [5] = target: T2, rat M4 mAChR (Rattus norvegicus, UniProt P08485); format: cell-based; conditions: compound alone
T2 sequence (P08485 1-478): T1 sequence (P08485 1-478)

[6] = target: T3, human M4 muscarinic receptor (Homo sapiens, UniProt P08173); conditions: in presence of compound
T3 sequence (P08173 1-479): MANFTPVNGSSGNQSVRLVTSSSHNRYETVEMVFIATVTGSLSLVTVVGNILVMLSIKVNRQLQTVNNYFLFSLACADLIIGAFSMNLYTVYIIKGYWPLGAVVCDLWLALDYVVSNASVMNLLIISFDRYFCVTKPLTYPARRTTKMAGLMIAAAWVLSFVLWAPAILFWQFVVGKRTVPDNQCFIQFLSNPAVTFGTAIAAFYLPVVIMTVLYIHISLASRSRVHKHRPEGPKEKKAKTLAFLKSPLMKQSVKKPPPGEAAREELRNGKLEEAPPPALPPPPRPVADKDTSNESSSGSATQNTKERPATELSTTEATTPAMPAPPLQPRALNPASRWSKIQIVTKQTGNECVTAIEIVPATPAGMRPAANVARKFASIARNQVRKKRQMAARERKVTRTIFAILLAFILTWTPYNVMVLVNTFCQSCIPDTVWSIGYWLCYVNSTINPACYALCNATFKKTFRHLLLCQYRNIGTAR

[7] = Formulation into homogeneous dosing solution; format: physicochemical; conditions: vehicles acceptable for in vivo studies
Outline: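 Test compound was jet-milled to uniform nanoparticles before vehicle formulation. It was then dissolved at 56.6 mg/ml in 10% Tween 80 in double-deionized water, with pH adjusted to about 7.0 using 1 N NaOH. The mixture was sonicated until a uniform homogeneous solution formed, for intraperitoneal dosing.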

[8] = test system: amphetamine-induced hyperlocomotion in rats; test: Amphetamine-induced hyperlocomotion; format: in vivo, rat; conditions: 56.6 mg/kg i.p., 30-min pretreatment; 1 mg/kg s.c. amphetamine; 60 min
[9] = test system: panel of 68 discrete GPCRs, ion channels, transporters, and enzymes; test: MDS Pharma LeadProfiling Screen radioligand binding panel; conditions: 10 µM; for VU0152099 with the single exception of GABAA receptors
[10] = Brain and plasma exposure pharmacokinetic profiling; format: in vivo, rat; conditions: male rats, 56.6 mg/kg i.p.; mean ± S.E.M., n = 3
Outline: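 Male Sprague-Dawley rats (225–250 g), fasted overnight. Test compound dissolved at 56.6 mg/ml in 10% Tween 80/water, pH ~7.0 (1 N NaOH), sonicated, and given at 56.6 mg/kg i.p. Brain and trunk plasma taken at 0.5, 1, 2 and 4 h, three rats per time point. Brain homogenized in acetonitrile/methanol and plasma precipitated with acidified acetonitrile, both with internal standard. Analyzed by positive-ESI LC-MS-MS, linear 50 ng/ml–100 µg/ml. AUC0-∞ by trapezoidal method.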

rat M4 mAChR [11] = target: T2, rat M4 mAChR; conditions: ref Shirey et al., 2008, cited from earlier work
other mAChR subtypes = conditions: ref Shirey et al., 2008; cited from earlier work
[12] = ref Shirey et al., 2008; cited from earlier work
rM4 receptor [13] = target: T1, rM4 receptor; conditions: ref Shirey et al., 2008; cited from earlier work

SMILES	clinical efficacy [1]	effect on amphetamine-induced hyperlocomotion [2]	displacement of [3H]NMS (rM4 receptor [3])	effect on performance in the rotorod test [4]	response in the absence of an ACh EC20 (agonist activity) (rat M4 mAChR [5])	maximal response to ACh [6]	formulation into homogeneous dosing solution [7]	effect on amphetamine-induced hyperlocomotion [8]	displacement of binding, all targets tested [9]	Mean AUC (0-∞) brain [10] [ng·h/g]	Mean AUC(0-∞) plasma [10] [µg·h/mL]	t1/2 brain [10] [h]	t1/2 plasma [10] [h]	EC50 (rat M4 mAChR [11]; read-out: M4 EC50) [µM]	potentiation (-fold shift) of the M4 ACh CRC (rat M4 mAChR [11]) [fold]	activation of the other mAChR subtypes (other mAChR subtypes)	log P [12]	decrease in the ACh Ki (rM4 receptor [13]) [fold]
CCCCCCOc1nsnc1C1=CCCN(C)C1 [xanomeline, 3-[3-hexyloxy-1,2,5-thiadiazo-4-yl]-1,2,5,6-tetrahydro-1-methylpyridine]	demonstrated efficacy as both a cognition-enhancing agent and an antipsychotic agent	reversal of amphetamine-induced hyperlocomotion in rats	–	–	–	–	–	–	–	–	–	–	–	–	–	–	–	–
COc1ccc(CNC(=O)c2sc3nc(C)cc(C)c3c2N)cc1 [VU0152100, 3-amino-N-(4-methoxybenzyl)-4,6-dimethylthieno[2,3-b]pyridine carboxamide]	–	–	neither M4 PAM displaced	had no effect on performance in the rotorod test	neither VU0152099 nor VU0152100 elicited a response	approximately 130%	afforded homogeneous dosing solutions in multiple vehicles acceptable for in vivo studies	produced robust decreases in amphetamine-induced hyperlocomotion	less than 50%	5726.35 ± 694.68	6.57035 ± 0.23587	1.12 ± 0.01	1.62 ± 0.69	–	–	–	–	–
Cc1cc(C)c2c(N)c(C(=O)NCc3ccc(Cl)cc3)sc2n1 [VU10010, 3-amino-N-(4-chlorobenzyl)-4,6-dimethylthieno[2,3-b]pyridine-2-carboxamide]	–	–	–	–	–	–	unable to formulate VU10010 into a homogeneous solution in any acceptable vehicle	–	–	–	–	–	–	~0.4	47	causes no activation of the other mAChR subtypes	~ 4.5 and 4.5	14
